Assay results: ChEMBL document CHEMBL1649469, “Pharmacokinetics of nikkomycin Z after single rising oral doses” (Antimicrob Agents Chemother, 2009)

Assays:
[1] = Cmax in healthy human at 1750 mg, po administered as single dose measured after 72 hrs by HPLC method; details: in vivo
[2] = AUC (0 to t) in healthy human at 1750 […], po administered as single dose measured after 72 hrs by HPLC method; type: ADME, organism-based; parameters: time < 72 hr, route oral; details: plasma
Summary of the method: (§1)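 Healthy fasting male volunteers, two groups of six, each given two of three single oral capsule doses plus a random placebo, with a 2-week washout. About 12 blood samples were taken over 24 h, then at 48 and 72 h. Plasma was assayed by validated HPLC-UV (LLOQ 48 ng/ml). Noncompartmental analysis: Cmax/Tmax observed, AUC0-t* by linear trapezoid, λz from the terminal log-linear phase, AUC0-∞ = AUC0-t* + C*/λz.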

Homo sapiens [3] = test: Hepatotoxicity in healthy human assessed as elevated alkaline phosphatase level at 1000 […], po administered as single dose after 48 hrs; type: toxicity, organism-based; parameters: route oral; details: in vivo
[4] = First-order absorption rate constant in healthy human at 250 to 2000 mg, po administered as single dose by HPLC method; details: in vivo
[5] = Cmax in healthy human at 1500 mg, po administered as single dose measured after 72 hrs by HPLC method; details: in vivo
[6] = Terminal half life in healthy human at 1000 mg, po administered as single dose measured after 72 hrs by HPLC method; details: in vivo, read-out: beta t1/2 (converted)
[7] = Cmax in healthy human at 500 mg, po administered as single dose measured after 72 hrs by HPLC method; details: in vivo
[8] = Cmax in healthy human at 250 mg, po administered as single dose measured after 72 hrs by HPLC method; details: in vivo
[9] = Tmax in healthy human at 2000 mg, po administered as single dose measured after 72 hrs by HPLC method; details: in vivo
[10] = Cmax in healthy human at 1000 mg, po administered as single dose measured after 72 hrs by HPLC method; details: in vivo
[11] = AUC (0 to t) in healthy human at 250 mg, po administered as single dose measured after 72 hrs by HPLC method; details: plasma
[12] = Terminal half life in healthy human at 2000 mg, po administered as single dose measured after 72 hrs by HPLC method; details: in vivo, read-out: beta t1/2 (converted)
[13] = Relative bioavailability based on AUC (0 to infinity) in healthy human at 1500 […], po administered as single dose by HPLC method; type: ADME, organism-based; details: in vivo
Summary of the method: (§2)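 Relative bioavailability is AUC0-∞ at the test dose relative to the group's reference dose: 250 mg for group 1 (1,000 and 1,750 mg), 500 mg for group 2 (1,500 and 2,000 mg). Same volunteers, single oral doses, plasma sampling to 72 h and HPLC-UV assay as above.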

[14] = AUC (0 to infinity) in healthy human at 2000 mg, po administered as single dose measured after 72 hrs by HPLC method; details: plasma
[15] = AUC (0 to t) in healthy human at 1000 mg, po administered as single dose measured after 72 hrs by HPLC method; details: plasma
[16] = AUC (0 to infinity) in healthy human at 500 […], po administered as single dose measured after 72 hrs by HPLC method; type: ADME, organism-based; parameters: time infinity, route oral; details: plasma
Summary of the method: as §1

[17] = AUC (0 to infinity) in healthy human at 1750 mg, po administered as single dose measured after 72 hrs by HPLC method; details: plasma
[18] = AUC (0 to infinity) in healthy human at […], po administered as single dose measured after 72 hrs by HPLC method; type: ADME, organism-based; parameters: time infinity, route oral; details: plasma
Summary of the method: as §1

Homo sapiens [19] = test: Absorption time lag in healthy human at 250 to 2000 […], po administered as single dose by HPLC method; type: ADME, organism-based; parameters: route oral; details: in vivo
Summary of the method: (§3)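 Population PK model: one compartment, first-order absorption with lag time, first-order elimination, fitted to plasma HPLC concentrations from single oral doses of 250–2,000 mg in healthy fasting men. F for 250–500 mg was fixed at 1, and doses of 1,500–2,000 mg were assumed to share one F. Posterior predictive check used.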

Homo sapiens [20] = test: Hepatotoxicity in healthy human assessed as elevated bilirubin level at 1000 […], po administered as single dose after 72 hrs; type: toxicity, organism-based; parameters: route oral; details: in vivo
[21] = Terminal half life in healthy human at 1750 mg, po administered as single dose measured after 72 hrs by HPLC method; details: in vivo, read-out: beta t1/2 (converted)
[22] = Oral clearance in healthy human at 250 to 2000 […] administered as single dose by HPLC method; type: ADME, organism-based; details: in vivo
Summary of the method: as §3

Homo sapiens [23] = test: Volume of distribution in healthy human at 250 to 2000 […], po administered as single dose by HPLC method; type: ADME, organism-based; parameters: route oral; details: in vivo
Summary of the method: as §3

Homo sapiens [24] = test: Toxicity in healthy human assessed as occurrence of headache at […], po administered as single dose; type: organism-based; parameters: route oral; details: in vivo
[25] = AUC (0 to infinity) in healthy human at 1500 mg, po administered as single dose measured after 72 hrs by HPLC method; details: plasma
[26] = Tmax in healthy human at 1000 […], po administered as single dose measured after 72 hrs by HPLC method; type: ADME, organism-based; parameters: route oral; details: in vivo
Summary of the method: as §1

[27] = Relative bioavailability in healthy human at 1500 to 2000 […], po administered as single dose by HPLC method; type: ADME, organism-based; details: in vivo
Summary of the method: as §3

[28] = Tmax in healthy human at […], po administered as single dose measured after 72 hrs by HPLC method; type: ADME, organism-based; parameters: route oral; details: in vivo
Summary of the method: as §1

Homo sapiens [29] = test: Toxicity in healthy human assessed as occurrence of dizziness at […], po administered as single dose; type: organism-based; parameters: route oral; details: in vivo
Homo sapiens [30] = test: Hepatotoxicity in healthy human assessed as elevated alkaline phosphatase level at 1000 […], po administered as single dose after 72 hrs; type: toxicity, organism-based; parameters: route oral; details: in vivo
[31] = Cmax in healthy human at 2000 […], po administered as single dose measured after 72 hrs by HPLC method; type: ADME, organism-based; parameters: route oral; details: in vivo
Summary of the method: as §1

[32] = AUC (0 to t) in healthy human at 2000 […], po administered as single dose measured after 72 hrs by HPLC method; type: ADME, organism-based; parameters: time < 72 hr, route oral; details: plasma
Summary of the method: as §1

[33] = AUC (0 to t) in healthy human at 1500 […], po administered as single dose measured after 72 hrs by HPLC method; type: ADME, organism-based; parameters: time < 72 hr, route oral; details: plasma
Summary of the method: as §1

[34] = Terminal half life in healthy human at 1500 mg, po administered as single dose measured after 72 hrs by HPLC method; details: in vivo, read-out: beta t1/2 (converted)
Homo sapiens [35] = test: Hepatotoxicity in healthy human assessed as elevated bilirubin level at 1000 […], po administered as single dose after 7 days post dosing; type: toxicity, organism-based; parameters: route oral; details: in vivo, 168 h
Homo sapiens [36] = test: Hepatotoxicity in healthy human assessed as elevated aspartate transaminase level at 1000 […], po administered as single dose after 72 hrs; type: toxicity, organism-based; parameters: route oral; details: in vivo
Homo sapiens [37] = test: Hepatotoxicity in healthy human assessed as elevated aspartate transaminase level at 1000 […], po administered as single dose after 48 hrs; type: toxicity, organism-based; parameters: route oral; details: in vivo
[38] = AUC (0 to infinity) in healthy human at 1000 mg, po administered as single dose measured after 72 hrs by HPLC method; details: plasma
Homo sapiens [39] = test: Hepatotoxicity in healthy human assessed as elevated bilirubin level at 1000 […], po administered as single dose after 48 hrs; type: toxicity, organism-based; parameters: route oral; details: in vivo
[40] = Tmax in healthy human at 500 […], po administered as single dose measured after 72 hrs by HPLC method; type: ADME, organism-based; parameters: route oral; details: in vivo
Summary of the method: as §1

[41] = Relative bioavailability based on AUC (0 to infinity) in healthy human at 1750 […], po administered as single dose by HPLC method; type: ADME, organism-based; details: in vivo
Summary of the method: as §2

[42] = Terminal half life in healthy human at 250 mg, po administered as single dose measured after 72 hrs by HPLC method; details: in vivo, read-out: beta t1/2 (converted)
[43] = Relative bioavailability based on AUC (0 to infinity) in healthy human at 2000 […], po administered as single dose by HPLC method; type: ADME, organism-based; details: in vivo
Summary of the method: as §2

[44] = Relative bioavailability in healthy human at 1000 […], po administered as single dose by HPLC method; type: ADME, organism-based; details: in vivo
Summary of the method: as §3

[45] = AUC (0 to t) in healthy human at 500 mg, po administered as single dose measured after 72 hrs by HPLC method; details: plasma
[46] = Tmax in healthy human at 1750 mg, po administered as single dose measured after 72 hrs by HPLC method; details: in vivo
[47] = Terminal half life in healthy human at 500 mg, po administered as single dose measured after 72 hrs by HPLC method; details: in vivo, read-out: beta t1/2 (converted)
[48] = Tmax in healthy human at 1500 […], po administered as single dose measured after 72 hrs by HPLC method; type: ADME, organism-based; parameters: route oral; details: in vivo
Summary of the method: as §1

C[C@@H]([C@H](N)C(=O)N[C@H](C(=O)O)[C@H]1O[C@@H](n2ccc(=O)[nH]c2=O)[C@H](O)[C@@H]1O)[C@H](O)c1ccc(O)cn1 [NIKKOMYCIN]
Cmax [1]: 6440 ng/mL
AUC(0-t) at 72 h [2]: 37400 ng·h/mL
Activity (Homo sapiens [3]): Non-toxic
Ka [4]: 0.000113 s⁻¹
Cmax [5]: 4850 ng/mL
half-life [6]: 2.06 h
Cmax [7]: 3990 ng/mL
Cmax [8]: 2210 ng/mL
Tmax [9]: 4 h
Cmax [10]: 5140 ng/mL
AUC(0-t) at 72 h [11]: 11300 ng·h/mL
half-life [12]: 2.09 h
bioavailability [13]: 41%
AUC(0-inf) [14]: 40700 ng·h/mL
AUC(0-t) at 72 h [15]: 32100 ng·h/mL
AUC(0-inf) [16]: 24600 ng·h/mL
AUC(0-inf) [17]: 37900 ng·h/mL
AUC(0-inf) [18]: 11600 ng·h/mL
Tlag (Homo sapiens [19]): 0.695 h
Activity (Homo sapiens [20]): Toxic
half-life [21]: 2.12 h
CL/F [22]: 367 mL/min
Vd (Homo sapiens [23]): 41.5 L
Activity (Homo sapiens [24]): Toxic
AUC(0-inf) [25]: 30600 ng·h/mL
Tmax [26]: 4 h
bioavailability [27]: 43.9%
Tmax [28]: 2 h
Activity (Homo sapiens [29]): Toxic
Activity (Homo sapiens [30]): Toxic
Cmax [31]: 6420 ng/mL
AUC(0-t) at 72 h [32]: 40200 ng·h/mL
AUC(0-t) at 72 h [33]: 30300 ng·h/mL
half-life [34]: 2.21 h
Activity (Homo sapiens [35]): Non-toxic
Activity (Homo sapiens [36]): Toxic
Activity (Homo sapiens [37]): Non-toxic
AUC(0-inf) [38]: 32500 ng·h/mL
Activity (Homo sapiens [39]): Non-toxic
Tmax [40]: 3 h
bioavailability [41]: 47%
half-life [42]: 2.53 h
bioavailability [43]: 41%
bioavailability [44]: 61.6%
AUC(0-t) at 72 h [45]: 24300 ng·h/mL
Tmax [46]: 4 h
half-life [47]: 2.22 h
Tmax [48]: 2 h
